ChEMBL document CHEMBL1130111, “The chemistry of pseudomonic acid. 18. Heterocyclic replacement of the alpha,beta-unsaturated ester: synthesis, molecular modeling, and antibacterial activity” (J Med Chem, 1997)

Experiments:
Staphylococcus aureus = assay: minimum inhibitory concentration (MIC) against Staphylococcus aureus NCTC 6571.; type: functional
Summary of the method: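 Agar dilution MIC in blood agar base with 5% chocolated horse blood. Inoculum was an overnight nutrient broth culture, about 10^6 CFU per spot. Plates were incubated 18-24 h at 37 °C. MIC taken as the lowest concentration fully inhibiting growth.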

[1] = molecular target: T1, Isoleucine--tRNA ligase (Staphylococcus aureus) (UniProt P41972); assay: (§1) Inhibition concentration against Isoleucyl-tRNA synthetase from Staphylococcus aureus NCTC 6571; details: concentration not given here
T1 sequence (whole entry): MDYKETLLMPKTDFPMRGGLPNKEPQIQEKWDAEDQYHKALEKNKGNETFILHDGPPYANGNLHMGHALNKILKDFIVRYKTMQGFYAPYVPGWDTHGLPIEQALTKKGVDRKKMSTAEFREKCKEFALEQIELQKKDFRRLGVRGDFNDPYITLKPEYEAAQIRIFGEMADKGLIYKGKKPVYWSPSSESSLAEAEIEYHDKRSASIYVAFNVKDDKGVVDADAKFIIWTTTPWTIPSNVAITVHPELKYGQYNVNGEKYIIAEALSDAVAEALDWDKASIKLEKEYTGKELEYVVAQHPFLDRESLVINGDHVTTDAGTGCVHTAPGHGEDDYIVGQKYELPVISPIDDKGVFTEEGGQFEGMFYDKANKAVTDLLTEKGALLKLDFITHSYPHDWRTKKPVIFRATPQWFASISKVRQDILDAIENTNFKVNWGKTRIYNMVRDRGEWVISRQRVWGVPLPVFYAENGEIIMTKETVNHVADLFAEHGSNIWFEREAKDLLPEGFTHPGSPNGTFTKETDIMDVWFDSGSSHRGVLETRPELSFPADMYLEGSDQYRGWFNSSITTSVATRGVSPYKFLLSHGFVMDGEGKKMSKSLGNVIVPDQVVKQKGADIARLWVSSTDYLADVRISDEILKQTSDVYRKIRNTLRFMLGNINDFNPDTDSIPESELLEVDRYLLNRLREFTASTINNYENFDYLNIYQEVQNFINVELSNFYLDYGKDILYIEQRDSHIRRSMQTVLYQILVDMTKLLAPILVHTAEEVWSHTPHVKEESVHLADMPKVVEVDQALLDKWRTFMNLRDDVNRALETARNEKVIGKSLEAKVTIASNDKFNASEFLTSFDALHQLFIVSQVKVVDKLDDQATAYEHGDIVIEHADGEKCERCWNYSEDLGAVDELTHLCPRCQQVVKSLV
Summary of the method: (§2)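 IRS extracted from S. aureus grown to late stationary phase in shake flasks (Nutrient Broth No. 2). Cells were sonicated with lysostaphin, DNase-treated, dialysed against 20 mM Tris-HCl pH 8 with 5 mM MgCl2 and 2 mM DTT, then ultracentrifuged. Compound was preincubated with enzyme 5 min. Charging of E. coli tRNA with 4.8 µM [U-14C]-isoleucine and 5 mg/mL ATP was run 10 min at 37 °C. IC50 taken as 50% inhibition of 14C-Ile incorporation.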

Isoleucine--tRNA ligase [2] = molecular target: T2, Isoleucine--tRNA ligase (Staphylococcus aureus, UniProt P41972); assay: as §1; summary of the method: as §2
T2 sequence (P41972 whole entry): T1 sequence (whole entry)

Isoleucine--tRNA ligase [3] = molecular target: T2, Isoleucine--tRNA ligase; assay: Inhibition concentration against isoleucyl tRNA synthetase from Staphylococcus aureus NCTC 6571; summary of the method: as §2

Row | SMILES | MIC (Staphylococcus aureus) [ug m1 l-1] | inhibition [1] [%] | IC50 (Isoleucine--tRNA ligase [2]) [nM] | IC50 (Isoleucine--tRNA ligase [3]) [nM]
1 | C[C@H]([C@@H]1O[C@H]1C[C@H]1CO[C@@H](Cc2ncc(-c3ccccc3)o2)[C@H](O)[C@@H]1O)[C@H](C)O | >64 | 0 |  | 
2 | C[C@H]([C@@H]1O[C@H]1C[C@H]1CO[C@@H](Cc2cnc(-c3ccccc3)o2)[C@H](O)[C@@H]1O)[C@H](C)O | 2 |  | 4.71 | 
3 | C/C(=C\C(=O)OCCCCCCCCC(=O)O)C[C@@H]1OC[C@H](C[C@@H]2O[C@H]2[C@@H](C)[C@H](C)O)[C@@H](O)[C@H]1O [MUPIROCIN] | 0.13 |  | 1.7 | 
4 | C[C@H]([C@@H]1O[C@H]1C[C@H]1CO[C@@H](Cc2cc(-c3ccccc3)on2)[C@H](O)[C@@H]1O)[C@H](C)O | >64 | 17 |  | 

Other lines, results leading:

Row | MIC (Staphylococcus aureus) [ug m1 l-1] | inhibition [1] [%] | IC50 (Isoleucine--tRNA ligase [2]) [nM] | IC50 (Isoleucine--tRNA ligase [3]) [nM] | SMILES
5 | 8 |  | 8.9 |  | C[C@H]([C@@H]1O[C@H]1C[C@H]1CO[C@@H](Cn2nnc(-c3ccccc3)n2)[C@H](O)[C@@H]1O)[C@H](C)O
6 | 0.5 |  | 2.95 |  | CCOC(=O)/C=C(\C)C[C@@H]1OC[C@H](C[C@@H]2O[C@H]2[C@@H](C)[C@H](C)O)[C@@H](O)[C@H]1O
7 | 4 |  | 1.73 |  | C[C@H]([C@@H]1O[C@H]1C[C@H]1CO[C@@H](Cc2nc(-c3ccccc3)no2)[C@H](O)[C@@H]1O)[C@H](C)O
8 | >64 |  |  | 14.3 | C[C@H]([C@@H]1O[C@H]1C[C@H]1CO[C@@H](Cc2csc(-c3ccccc3)n2)[C@H](O)[C@@H]1O)[C@H](C)O
9 | 4 |  | 13.1 |  | C[C@H]([C@@H]1O[C@H]1C[C@H]1CO[C@@H](Cc2cc(-c3ccccc3)no2)[C@H](O)[C@@H]1O)[C@H](C)O
10 | 8 |  | 5.19 |  | C[C@H]([C@@H]1O[C@H]1C[C@H]1CO[C@@H](Cc2nnc(-c3ccccc3)o2)[C@H](O)[C@@H]1O)[C@H](C)O
